# Measured values reported in ChEMBL document CHEMBL4118097, “Selective Inhibitors of Dual Leucine Zipper Kinase (DLK, MAP3K12) with Activity in a Model of Alzheimer's Disease” (J Med Chem, 2017).
# Columns and labels:
# [1] = biological target: Dual specificity tyrosine-phosphorylation-regulated kinase 4 (Homo sapiens) (UniProt Q9NR20); assay: Inhibition of full length recombinant GST-tagged human DYRK4 expressed in baculovirus expression system at 1 uM by FRET assay relative to control
# [2] = biological target: Calcium/calmodulin-dependent protein kinase type II subunit beta (Homo sapiens) (UniProt Q13554); assay: Inhibition of recombinant full length His-tagged human CaMK2beta expressed in baculovirus expression system at 1 uM by FRET assay relative to control
# [3] = biological target: Aurora kinase B (Homo sapiens) (UniProt Q96GD4); assay: Inhibition of recombinant full length His-tagged human Aurora B expressed in baculovirus expression system at 1 uM by FRET assay relative to control
# [4] = biological target: Leucine-rich repeat serine/threonine-protein kinase 2 (Homo sapiens) (UniProt Q5S007); assay: Inhibition of recombinant GST-tagged human LRRK2 catalytic domain (970 to 2527 residues) expressed in baculovirus expression system at 1 uM by FRET assay relative to control
# Procedure, shortened: (§1)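 Single-point screen at 1 μM compound in a 220-kinase panel run by Life Technologies (SelectScreen). Z′-LYTE format: phosphorylation of a labeled peptide substrate read by FRET. Values are reported as percent inhibition.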
# [5] = biological target: LIM domain kinase 1 (Homo sapiens) (UniProt P53667); assay: Inhibition of recombinant His-tagged human LIMK1 catalytic domain (285 to 638 residues) expressed in baculovirus expression system at 1 uM by FRET assay relative to control; procedure, shortened: as §1
# [6] = biological target: T1, Mitogen-activated protein kinase 10 (Homo sapiens, UniProt P53779); assay: Inhibition of recombinant full length GST-tagged human JNK3 expressed in baculovirus expression system at 1 uM by FRET assay relative to control
# Procedure, shortened: (§2)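 Single-concentration screen at 1 μM in Life Technologies SelectScreen, across a 220-kinase panel. Z′-LYTE format measures phosphorylation of a labeled peptide by FRET. Results are reported as percent inhibition.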
# [7] = biological target: Tyrosine-protein kinase JAK1 (Homo sapiens) (UniProt P23458); assay: Inhibition of recombinant GST-tagged human JAK1 catalytic domain (866 to 1154 residues) expressed in baculovirus expression system at 1 uM by FRET relative to control; procedure, shortened: as §1
# [8] = biological target: Homeodomain-interacting protein kinase 2 (Homo sapiens) (UniProt Q9H2X6); assay: Inhibition of recombinant GST-tagged human HIPK2 catalytic domain expressed in baculovirus expression system at 1 uM by FRET relative to control; procedure, shortened: as §1
# [9] = biological target: Beta-adrenergic receptor kinase 1 (Homo sapiens) (UniProt P25098); assay: Inhibition of recombinant full length His-tagged human GRK2 expressed in baculovirus expression system at 1 uM by FRET relative to control
# [10] = biological target: Vascular endothelial growth factor receptor 1 (Homo sapiens) (UniProt P17948); assay: Inhibition of recombinant GST-tagged human FLT1 cytoplasmic domain expressed in baculovirus expression system at 1 uM by FRET assay relative to control; procedure, shortened: as §1
# [11] = biological target: Phosphorylase b kinase gamma catalytic chain, liver/testis isoform (Homo sapiens) (UniProt P15735); assay: Inhibition of recombinant full length GST-tagged human PHKgamma2 expressed in baculovirus expression system at 1 uM by FRET assay relative to control; procedure, shortened: as §2
# [12] = biological target: Platelet-derived growth factor receptor alpha (Homo sapiens) (UniProt P16234); assay: Inhibition of recombinant GST-tagged human PDGFRalpha cytoplasmic domain expressed in baculovirus expression system at 1 uM by FRET assay relative to control; procedure, shortened: as §1
# [13] = biological target: PAS domain-containing serine/threonine-protein kinase (Homo sapiens) (UniProt Q96RG2); assay: Inhibition of recombinant GST-tagged human PASK catalytic domain expressed in baculovirus expression system at 1 uM by FRET assay relative to control; procedure, shortened: as §1
# [14] = biological target: Serine/threonine-protein kinase PAK 6 (Homo sapiens) (UniProt Q9NQU5); assay: Inhibition of recombinant full length His-tagged human PAK6 expressed in baculovirus expression system at 1 uM by FRET assay relative to control
# [15] = biological target: Mitogen-activated protein kinase kinase kinase 10 (Homo sapiens, UniProt Q02779); assay: Inhibition of recombinant human full length GST-tagged MLK2 expressed in baculovirus at 1 uM by FRET assay relative to control
# [16] = biological target: MAP kinase-interacting serine/threonine-protein kinase 1 (Homo sapiens) (UniProt Q9BUB5); assay: Inhibition of recombinant human N-terminal full length GST-tagged MKNK1 expressed in baculovirus at 1 uM by FRET assay relative to control
# [17] = biological target: Misshapen-like kinase 1 (Homo sapiens) (UniProt Q8N4C8); assay: Inhibition of recombinant human GST-tagged MINK1 expressed in baculovirus at 1 uM by FRET assay relative to control
# [18] = biological target: Wee1-like protein kinase (Homo sapiens) (UniProt P30291); assay: Inhibition of recombinant N-terminal full length GST-tagged human WEE1 expressed in baculovirus expression system at 1 uM by FRET assay relative to control; procedure, shortened: as §2
# [19] = biological target: Tyrosine-protein kinase TXK (Homo sapiens) (UniProt P42681); assay: Inhibition of recombinant N-terminal GST-tagged human TXK (260 to 527 residues) expressed in baculovirus expression system at 1 uM by FRET assay relative to control; procedure, shortened: as §2
# [20] = biological target: Serine/threonine-protein kinase TBK1 (Homo sapiens) (UniProt Q9UHD2); assay: Inhibition of recombinant full length GST-tagged human TBK1 expressed in insect cells at 1 uM by FRET assay relative to control; procedure, shortened: as §2
# [21] = biological target: Ribosomal protein S6 kinase alpha-2 (Homo sapiens) (UniProt Q15349); assay: Inhibition of recombinant full length GST-tagged human RSK3 expressed in insect cells at 1 uM by FRET assay relative to control; procedure, shortened: as §2
# [22] = test system: RAF proto-oncogene serine/threonine-protein kinase (Homo sapiens), P04049 [Y340D,Y341D]; assay: Inhibition of recombinant N-terminal GST-tagged human RAF1 catalytic domain (306 to 648 residues) Y340D/Y341D double mutant expressed in baculovirus expression system at 1 uM by FRET assay relative to control
# Procedure, shortened: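 Part of a 220-kinase panel run at a single concentration of 1 μM. Z′-LYTE format: phosphorylation of a labelled peptide read by FRET. Values reported as percent inhibition.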
# [23] = biological target: Serine/threonine-protein kinase PLK2 (Homo sapiens) (UniProt Q9NYY3); assay: Inhibition of full length recombinant GST-tagged human PLK2 expressed in baculovirus expression system at 1 uM by FRET assay relative to control
# [24] = biological target: T1, Mitogen-activated protein kinase 10; assay: Inhibition of recombinant full length GST-tagged human JNK3 expressed in baculovirus expression system by FRET assay
# [25] = biological target: Adrenergic receptor alpha-2 (Homo sapiens) (UniProt P08913+P18825+P18089); assay: Binding affinity to alpha2 adrenergic receptor (unknown origin) at 10 uM relative to control; type: protein assay
# Procedure, shortened: (§3)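 Broad radioligand-binding and enzyme screening panel covering 42 targets (biogenic amine and neuropeptide receptors, ion channels, neurotransmitter transporters, acetylcholinesterase). Single test concentration of 10 μM. Results expressed as binding relative to control, with a hit defined as >50% of control.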
# [26] = biological target: Beta-2 adrenergic receptor (Homo sapiens) (UniProt P07550); assay: Binding affinity to recombinant human beta2 adrenergic receptor at 10 uM relative to control; procedure, shortened: as §3
# T1 sequence (P53779 whole entry): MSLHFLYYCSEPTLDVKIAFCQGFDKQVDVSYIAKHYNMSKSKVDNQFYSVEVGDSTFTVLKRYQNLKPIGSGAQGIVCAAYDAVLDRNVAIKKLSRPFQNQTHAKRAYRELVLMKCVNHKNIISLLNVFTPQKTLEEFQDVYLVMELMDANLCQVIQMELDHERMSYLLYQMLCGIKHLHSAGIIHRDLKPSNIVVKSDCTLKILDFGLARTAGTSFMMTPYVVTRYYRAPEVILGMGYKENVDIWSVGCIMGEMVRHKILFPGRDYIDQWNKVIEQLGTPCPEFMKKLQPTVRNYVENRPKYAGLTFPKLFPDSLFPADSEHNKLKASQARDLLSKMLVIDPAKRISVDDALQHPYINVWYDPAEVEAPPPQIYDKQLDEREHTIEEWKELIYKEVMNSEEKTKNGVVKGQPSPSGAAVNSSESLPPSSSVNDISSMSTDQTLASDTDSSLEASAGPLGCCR
# Mitogen-activated protein kinase kinase kinase 10, sequence (Q02779 whole entry, looked up): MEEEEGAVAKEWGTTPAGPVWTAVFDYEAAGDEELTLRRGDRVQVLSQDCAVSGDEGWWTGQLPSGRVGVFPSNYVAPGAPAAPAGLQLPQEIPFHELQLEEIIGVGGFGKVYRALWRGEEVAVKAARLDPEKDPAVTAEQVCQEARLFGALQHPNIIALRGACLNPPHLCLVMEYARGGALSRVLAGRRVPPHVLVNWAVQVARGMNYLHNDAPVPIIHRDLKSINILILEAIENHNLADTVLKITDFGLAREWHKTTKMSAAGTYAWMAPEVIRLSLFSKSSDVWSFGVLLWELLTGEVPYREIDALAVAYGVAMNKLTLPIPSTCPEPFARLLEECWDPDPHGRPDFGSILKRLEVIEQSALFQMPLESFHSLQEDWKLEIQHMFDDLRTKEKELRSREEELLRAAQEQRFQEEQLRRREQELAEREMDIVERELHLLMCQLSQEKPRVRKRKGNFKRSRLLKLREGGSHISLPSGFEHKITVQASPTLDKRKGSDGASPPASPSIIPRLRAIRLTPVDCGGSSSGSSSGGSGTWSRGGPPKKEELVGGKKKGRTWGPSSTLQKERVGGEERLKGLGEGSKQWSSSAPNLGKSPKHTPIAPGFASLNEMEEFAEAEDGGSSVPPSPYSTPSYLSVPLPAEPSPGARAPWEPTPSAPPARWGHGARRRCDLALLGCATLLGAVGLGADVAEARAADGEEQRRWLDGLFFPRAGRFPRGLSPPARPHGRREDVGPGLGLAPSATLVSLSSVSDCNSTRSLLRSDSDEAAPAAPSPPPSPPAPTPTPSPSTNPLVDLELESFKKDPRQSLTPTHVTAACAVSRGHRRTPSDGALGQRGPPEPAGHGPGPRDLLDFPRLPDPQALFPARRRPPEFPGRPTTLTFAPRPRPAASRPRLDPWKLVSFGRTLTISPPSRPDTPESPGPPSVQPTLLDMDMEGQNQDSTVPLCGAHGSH
# Misshapen-like kinase 1 (Homo sapiens), sequence (Q8N4C8 whole entry, looked up): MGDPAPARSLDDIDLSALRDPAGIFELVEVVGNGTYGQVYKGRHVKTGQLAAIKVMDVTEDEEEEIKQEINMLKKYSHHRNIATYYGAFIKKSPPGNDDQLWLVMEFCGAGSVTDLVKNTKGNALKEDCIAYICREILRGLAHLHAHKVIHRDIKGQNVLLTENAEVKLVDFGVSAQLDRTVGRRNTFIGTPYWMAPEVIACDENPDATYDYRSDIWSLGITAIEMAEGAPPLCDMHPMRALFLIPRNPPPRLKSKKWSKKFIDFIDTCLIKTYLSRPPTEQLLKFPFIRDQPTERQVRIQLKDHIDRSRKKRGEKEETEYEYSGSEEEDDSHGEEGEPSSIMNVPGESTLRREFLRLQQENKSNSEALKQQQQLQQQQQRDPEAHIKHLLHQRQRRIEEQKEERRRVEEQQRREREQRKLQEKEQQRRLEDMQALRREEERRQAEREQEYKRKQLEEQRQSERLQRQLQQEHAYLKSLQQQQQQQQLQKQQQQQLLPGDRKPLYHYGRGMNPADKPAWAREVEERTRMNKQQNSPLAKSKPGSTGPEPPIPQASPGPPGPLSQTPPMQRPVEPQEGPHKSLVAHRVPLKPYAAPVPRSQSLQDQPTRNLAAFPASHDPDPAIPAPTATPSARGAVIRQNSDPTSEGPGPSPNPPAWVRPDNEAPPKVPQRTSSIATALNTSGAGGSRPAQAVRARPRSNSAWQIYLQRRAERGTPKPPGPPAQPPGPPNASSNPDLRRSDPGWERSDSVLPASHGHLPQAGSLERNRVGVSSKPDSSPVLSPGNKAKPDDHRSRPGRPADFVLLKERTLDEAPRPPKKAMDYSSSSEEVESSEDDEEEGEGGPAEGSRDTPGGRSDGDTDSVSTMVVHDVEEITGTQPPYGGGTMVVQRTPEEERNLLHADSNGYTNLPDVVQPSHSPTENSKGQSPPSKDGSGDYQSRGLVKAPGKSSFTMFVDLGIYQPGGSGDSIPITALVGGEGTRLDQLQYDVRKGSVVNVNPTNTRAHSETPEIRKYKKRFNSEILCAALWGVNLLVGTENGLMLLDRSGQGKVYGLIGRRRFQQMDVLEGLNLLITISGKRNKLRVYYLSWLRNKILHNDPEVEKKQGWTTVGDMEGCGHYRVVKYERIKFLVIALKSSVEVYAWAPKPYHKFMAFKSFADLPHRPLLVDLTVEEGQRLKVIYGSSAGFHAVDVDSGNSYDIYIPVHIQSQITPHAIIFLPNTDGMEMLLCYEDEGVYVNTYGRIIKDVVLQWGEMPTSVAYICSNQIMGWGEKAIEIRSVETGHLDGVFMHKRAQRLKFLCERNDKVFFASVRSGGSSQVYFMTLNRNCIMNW
# PAS domain-containing serine/threonine-protein kinase (Homo sapiens), sequence (Q96RG2 whole entry, the tested form may be a part): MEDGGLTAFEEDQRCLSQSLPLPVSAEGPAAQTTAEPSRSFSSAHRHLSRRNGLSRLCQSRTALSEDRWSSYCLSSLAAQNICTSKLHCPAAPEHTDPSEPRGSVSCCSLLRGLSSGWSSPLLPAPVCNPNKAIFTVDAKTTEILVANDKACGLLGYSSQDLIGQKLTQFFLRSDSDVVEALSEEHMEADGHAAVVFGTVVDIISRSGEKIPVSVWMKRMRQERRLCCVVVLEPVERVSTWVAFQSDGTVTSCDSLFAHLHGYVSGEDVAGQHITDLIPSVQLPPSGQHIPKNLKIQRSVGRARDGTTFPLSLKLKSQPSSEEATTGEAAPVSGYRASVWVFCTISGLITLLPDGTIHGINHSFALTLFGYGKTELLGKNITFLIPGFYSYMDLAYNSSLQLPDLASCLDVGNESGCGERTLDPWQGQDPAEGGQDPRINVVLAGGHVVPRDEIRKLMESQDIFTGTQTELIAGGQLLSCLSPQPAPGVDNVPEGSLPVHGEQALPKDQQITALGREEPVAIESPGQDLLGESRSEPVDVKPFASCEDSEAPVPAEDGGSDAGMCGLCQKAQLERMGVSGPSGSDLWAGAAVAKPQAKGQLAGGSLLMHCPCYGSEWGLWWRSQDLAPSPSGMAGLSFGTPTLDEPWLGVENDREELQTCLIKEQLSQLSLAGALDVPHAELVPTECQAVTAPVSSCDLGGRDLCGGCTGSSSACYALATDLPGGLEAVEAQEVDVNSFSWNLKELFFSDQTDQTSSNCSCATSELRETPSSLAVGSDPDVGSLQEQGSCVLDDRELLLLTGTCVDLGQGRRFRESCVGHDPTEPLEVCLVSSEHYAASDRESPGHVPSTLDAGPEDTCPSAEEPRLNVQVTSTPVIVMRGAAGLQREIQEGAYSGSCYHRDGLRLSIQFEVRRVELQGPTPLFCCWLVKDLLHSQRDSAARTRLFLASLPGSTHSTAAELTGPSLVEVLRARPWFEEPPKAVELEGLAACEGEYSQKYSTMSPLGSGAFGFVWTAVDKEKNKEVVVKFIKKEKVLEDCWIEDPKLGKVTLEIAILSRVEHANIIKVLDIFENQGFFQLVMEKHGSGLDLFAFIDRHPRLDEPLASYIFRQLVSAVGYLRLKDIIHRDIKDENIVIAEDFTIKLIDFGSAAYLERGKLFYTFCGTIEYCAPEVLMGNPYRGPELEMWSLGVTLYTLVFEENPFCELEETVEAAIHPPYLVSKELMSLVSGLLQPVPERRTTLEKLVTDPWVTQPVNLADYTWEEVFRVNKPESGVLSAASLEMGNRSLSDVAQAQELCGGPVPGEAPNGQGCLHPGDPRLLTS
# Serine/threonine-protein kinase PAK 6 (Homo sapiens), sequence (Q9NQU5 whole entry, looked up): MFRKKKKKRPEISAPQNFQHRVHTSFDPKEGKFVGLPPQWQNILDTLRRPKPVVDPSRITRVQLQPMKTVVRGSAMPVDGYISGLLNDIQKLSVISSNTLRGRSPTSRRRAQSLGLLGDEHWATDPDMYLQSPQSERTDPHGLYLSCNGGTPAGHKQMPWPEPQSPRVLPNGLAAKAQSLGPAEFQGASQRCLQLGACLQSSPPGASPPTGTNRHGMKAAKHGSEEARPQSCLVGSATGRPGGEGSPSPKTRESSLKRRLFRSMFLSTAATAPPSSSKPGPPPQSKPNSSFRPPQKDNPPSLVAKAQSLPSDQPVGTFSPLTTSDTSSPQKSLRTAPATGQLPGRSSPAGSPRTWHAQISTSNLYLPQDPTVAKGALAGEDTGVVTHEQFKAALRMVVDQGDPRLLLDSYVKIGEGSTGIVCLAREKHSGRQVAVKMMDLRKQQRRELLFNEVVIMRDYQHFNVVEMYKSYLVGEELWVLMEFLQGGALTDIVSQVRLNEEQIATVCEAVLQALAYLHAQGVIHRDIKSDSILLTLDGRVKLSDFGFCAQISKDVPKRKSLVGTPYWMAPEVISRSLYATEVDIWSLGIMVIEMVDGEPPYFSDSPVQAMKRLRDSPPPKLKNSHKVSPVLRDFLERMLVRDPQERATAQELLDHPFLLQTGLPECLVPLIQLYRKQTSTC
# Aurora kinase B (Homo sapiens), sequence (Q96GD4 whole entry, the tested form may be a part): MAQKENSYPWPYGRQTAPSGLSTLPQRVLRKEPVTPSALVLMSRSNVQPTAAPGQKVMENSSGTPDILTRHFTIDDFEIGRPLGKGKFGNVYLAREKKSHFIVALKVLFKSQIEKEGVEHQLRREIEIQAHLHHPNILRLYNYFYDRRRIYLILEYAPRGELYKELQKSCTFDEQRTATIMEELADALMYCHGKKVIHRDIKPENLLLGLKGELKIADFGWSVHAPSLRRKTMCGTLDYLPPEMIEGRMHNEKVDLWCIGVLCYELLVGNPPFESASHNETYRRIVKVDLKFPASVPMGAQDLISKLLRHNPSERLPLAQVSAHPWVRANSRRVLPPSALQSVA
SMILES,inhibition [1] [%],inhibition [2] [%],inhibition [3] [%],inhibition [4] [%],inhibition [5] [%],inhibition [6] [%],inhibition [7] [%],inhibition [8] [%],inhibition [9] [%],inhibition [10] [%],inhibition [11] [%],inhibition [12] [%],inhibition [13] [%],inhibition [14] [%],inhibition [15] [%],inhibition [16] [%],inhibition [17] [%],inhibition [18] [%],inhibition [19] [%],inhibition [20] [%],other results
Nc1ncc(-c2cc([C@H]3[C@@H]4CN(C5COC5)C[C@@H]43)n(CC3CC3)n2)cc1C(F)(F)F,-1.6,1.6,7.4,20.6,0.3,4.2,3.9,14.9,2.1,-0.6,3.8,11.1,4.5,5.1,13.2,-3.8,12,7.1,25.6,5.3,inhibition [21]: 3.5%; inhibition [22]: 4%; inhibition [23]: 2.7%; IC50 [24]: > 10 µM; Activity [25]: > 50%; Activity [26]: > 50%
CC(C)n1nc(-c2cnc(N)c(OC(F)(F)F)c2)cc1[C@H]1[C@@H]2CN(C3COC3)C[C@@H]21,-1.4,10.6,14.4,15.7,7.7,8.6,6.9,18,-2.5,4.8,1.7,7.1,-0.6,4.8,10.9,1.1,33.3,4.9,4.7,9.4,inhibition [21]: 3.6%; inhibition [22]: -1.9%; inhibition [23]: 17.3%; IC50 [24]: > 10 µM; Activity [25]: > 50%; Activity [26]: > 50%
